Results taken from ChEMBL document CHEMBL1125502, “Structural requirements for neuropeptide Y18-36-evoked hypotension: a systematic study” (1992).
Where a SMILES comes first, the peptide text is derived from it.

Key:
Rattus norvegicus [1] = experiment: Change in mean arterial pressure measured 5 min after intra arterial administration at 0.4 mg/kg to male rats.; type: functional, Artery; design: unit not given here
Method in brief: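 Conscious, freely moving male Sprague-Dawley rats (240–280 g) with arterial catheters; peptide in saline given IA as a 100-µL bolus (100 µg). MAP recorded by pressure transducer, calculated as [[…] + diastolic]. Baseline set by saline vehicle injection before dosing; change read 5 min post-dose relative to pre-dose control. Mean ± SEM, n ≥ 3.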

Rattus norvegicus [2] = experiment: Plasma histamine level of the peptide after intra arterial administration at time 5 min in rats; type: functional, organism-based
Rattus norvegicus [3] = experiment: Plasma histamine level of the peptide after intra arterial administration at time 0 min in rats; type: functional, organism-based

| Structure (SMILES) | Delta MAP (Rattus norvegicus [1]) | Plasma histamine (Rattus norvegicus [2]) [ng/mL] | Plasma histamine (Rattus norvegicus [3]) [ng/mL] |
| --- | --- | --- | --- |
| CC[C@H](C)[C@H](NC(=O)[C@H](Cc1ccccc1)NC(=O)[C@H](Cc1c[nH]cn1)NC(=O)[C@H](CCCN=C(N)N)NC(=O)[C@H](CC(C)C)NC(=O)[C@H](C)NC(=O)[C@H](CO)NC(=O)[C@H](Cc1ccccc1)NC(=O)[C@H](Cc1ccccc1)NC(=O)[C@H](CCCN=C(N)N)NC(=O)[C@H](C)N)C(=O)N[C@@H](CC(N)=O)C(=O)N[C@@H](CC(C)C)C(=O)N[C@H](C(=O)N[C@H](C(=O)N[C@@H](CCCN=C(N)N)C(=O)N[C@@H](CCC(N)=O)C(=O)N[C@@H](CCCN=C(N)N)C(=O)N[C@@H](Cc1ccccc1)C(N)=O)[C@@H](C)O)[C@@H](C)CC (H-ARFFSALRHFINLITRQRF-NH2) | 12.33 |  |  |
| CC[C@H](C)[C@H](NC(=O)[C@H](Cc1ccc(O)cc1)NC(=O)[C@H](Cc1c[nH]cn1)NC(=O)[C@H](CCCN=C(N)N)NC(=O)[C@H](CC(C)C)NC(=O)[C@H](C)NC(=O)[C@H](CO)NC(=O)[C@H](Cc1ccc(O)cc1)NC(=O)[C@H](Cc1ccc(O)cc1)NC(=O)[C@H](CCCN=C(N)N)NC(=O)[C@H](C)N)C(=O)N[C@@H](CC(N)=O)C(=O)N[C@@H](CC(C)C)C(=O)N[C@H](C(=O)N[C@H](C(=O)N[C@@H](CCCN=C(N)N)C(=O)N[C@@H](CCC(N)=O)C(=O)N[C@@H](CCCN=C(N)N)C(=O)N[C@@H](Cc1ccc(O)cc1)C(=O)O)[C@@H](C)O)[C@@H](C)CC | -4.75 |  |  |
| CC[C@H](C)[C@H](NC(=O)[C@H](Cc1ccc(O)cc1)NC(=O)[C@H](Cc1c[nH]cn1)NC(=O)[C@H](CCCN=C(N)N)NC(=O)[C@H](CC(C)C)NC(=O)[C@H](C)NC(=O)[C@H](CO)NC(=O)[C@H](Cc1ccc(O)cc1)NC(=O)[C@H](Cc1ccc(O)cc1)NC(=O)[C@H](CCCN=C(N)N)NC(=O)[C@H](C)NC(C)=O)C(=O)N[C@@H](CC(N)=O)C(=O)N[C@@H](CC(C)C)C(=O)N[C@H](C(=O)N[C@H](C(=O)N[C@@H](CCCN=C(N)N)C(=O)N[C@@H](CCC(N)=O)C(=O)N[C@@H](CCCN=C(N)N)C(=O)N[C@@H](Cc1ccc(O)cc1)C(N)=O)[C@@H](C)O)[C@@H](C)CC | 12 | 31.1 | 16 |
| CC[C@H](C)[C@H](NC(=O)[C@H](Cc1ccccc1)NC(=O)[C@H](Cc1c[nH]cn1)NC(=O)[C@H](CCCN=C(N)N)NC(=O)[C@H](CC(C)C)NC(=O)[C@H](C)NC(=O)[C@H](CO)NC(=O)[C@H](Cc1ccc(O)cc1)NC(=O)[C@H](Cc1ccc(O)cc1)NC(=O)[C@H](CCCN=C(N)N)NC(=O)[C@H](C)N)C(=O)N[C@@H](CC(N)=O)C(=O)N[C@@H](CC(C)C)C(=O)N[C@H](C(=O)N[C@H](C(=O)N[C@@H](CCCN=C(N)N)C(=O)N[C@@H](CCC(N)=O)C(=O)N[C@@H](CCCN=C(N)N)C(=O)N[C@@H](Cc1ccccc1)C(N)=O)[C@@H](C)O)[C@@H](C)CC (H-ARYYSALRHFINLITRQRF-NH2) | -6 |  |  |
| CC[C@H](C)[C@H](NC(=O)[C@H](Cc1ccc(O)cc1)NC(=O)[C@H](Cc1c[nH]cn1)NC(=O)[C@H](CCCN=C(N)N)NC(=O)[C@H](CC(C)C)NC(=O)[C@H](C)NC(=O)[C@H](CO)NC(=O)[C@H](Cc1ccc(O)cc1)NC(=O)[C@H](Cc1ccc(O)cc1)NC(=O)[C@H](CCCN=C(N)N)NC(=O)[C@H](C)N)C(=O)N[C@@H](CC(N)=O)C(=O)N[C@@H](CC(C)C)C(=O)N[C@H](C(=O)N[C@H](C(N)=O)[C@@H](C)O)[C@@H](C)CC (H-ARYYSALRHYINLIT-NH2) | 0 |  |  |
| CC(C)C[C@H](NC(=O)[C@H](C)NC(=O)[C@H](CO)NC(=O)[C@H](Cc1ccc(O)cc1)NC(=O)[C@H](Cc1ccc(O)cc1)NC(=O)[C@H](CCCN=C(N)N)NC(=O)[C@H](C)N)C(=O)N[C@@H](CCCN=C(N)N)C(=O)N[C@@H](Cc1c[nH]cn1)C(=O)N[C@@H](Cc1ccc(O)cc1)C(N)=O (H-ARYYSALRHY-NH2) | -12 |  |  |
| CC[C@H](C)[C@H](NC(=O)[C@H](Cc1ccccc1)NC(=O)[C@H](Cc1c[nH]cn1)NC(=O)[C@H](CCCN=C(N)N)NC(=O)[C@H](CC(C)C)NC(=O)[C@H](C)NC(=O)[C@H](CO)NC(=O)[C@H](Cc1ccc(O)cc1)NC(=O)[C@H](Cc1ccccc1)NC(=O)[C@H](CCCN=C(N)N)NC(=O)[C@H](C)N)C(=O)N[C@@H](CC(N)=O)C(=O)N[C@@H](CC(C)C)C(=O)N[C@H](C(=O)N[C@H](C(=O)N[C@@H](CCCN=C(N)N)C(=O)N[C@@H](CCC(N)=O)C(=O)N[C@@H](CCCN=C(N)N)C(=O)N[C@@H](Cc1ccccc1)C(N)=O)[C@@H](C)O)[C@@H](C)CC (H-ARFYSALRHFINLITRQRF-NH2) | 3 |  |  |
| CC(C)C[C@H](NC(=O)[C@H](C)NC(=O)[C@H](CO)NC(=O)[C@H](Cc1ccc(O)cc1)NC(=O)[C@H](Cc1ccc(O)cc1)NC(=O)[C@H](CCCN=C(N)N)NC(=O)[C@H](C)N)C(=O)N[C@@H](CCCN=C(N)N)C(N)=O (H-ARYYSALR-NH2) | 4.67 |  |  |
| CC[C@H](C)[C@H](NC(=O)[C@H](Cc1ccc(O)cc1)NC(=O)[C@H](Cc1c[nH]cn1)NC(=O)[C@H](CCCN=C(N)N)NC(=O)[C@H](CC(C)C)NC(=O)[C@H](C)NC(=O)[C@H](CO)NC(=O)[C@H](Cc1ccc(O)cc1)NC(=O)[C@H](Cc1ccc(O)cc1)NC(=O)[C@H](CCCN=C(N)N)NC(=O)[C@H](C)N)C(=O)N[C@@H](CC(N)=O)C(=O)N[C@@H](CC(C)C)C(=O)N[C@H](C(=O)N[C@H](C(=O)N[C@@H](CCCN=C(N)N)C(=O)N[C@@H](CCC(N)=O)C(=O)N[C@@H](CCCN=C(N)N)C(=O)N[C@@H](Cc1ccc(O)cc1)C(=O)N[C@@H](Cc1ccc(O)cc1)C(=O)O)[C@@H](C)O)[C@@H](C)CC | -8.35 |  |  |
| CC(C)C[C@H](NC(=O)[C@H](C)NC(=O)[C@H](CO)NC(=O)[C@H](Cc1ccc(O)cc1)NC(=O)[C@H](Cc1ccc(O)cc1)NC(=O)[C@H](CCCN=C(N)N)NC(=O)[C@H](C)N)C(N)=O (H-ARYYSAL-NH2) | 3.33 |  |  |
| CC[C@H](C)[C@H](NC(=O)[C@H](Cc1ccccc1)NC(=O)[C@H](Cc1c[nH]cn1)NC(=O)[C@H](CCCN=C(N)N)NC(=O)[C@H](CC(C)C)NC(=O)[C@H](C)NC(=O)[C@H](CO)NC(=O)[C@H](Cc1ccccc1)NC(=O)[C@H](Cc1ccc(O)cc1)NC(=O)[C@H](CCCN=C(N)N)NC(=O)[C@H](C)N)C(=O)N[C@@H](CC(N)=O)C(=O)N[C@@H](CC(C)C)C(=O)N[C@H](C(=O)N[C@H](C(=O)N[C@@H](CCCN=C(N)N)C(=O)N[C@@H](CCC(N)=O)C(=O)N[C@@H](CCCN=C(N)N)C(=O)N[C@@H](Cc1ccccc1)C(N)=O)[C@@H](C)O)[C@@H](C)CC (H-ARYFSALRHFINLITRQRF-NH2) | 7.66 |  |  |
